Test results taken from ChEMBL document CHEMBL4715682, “Potent trifluoromethoxy, trifluoromethylsulfonyl, trifluoromethylthio and pentafluorosulfanyl containing (1,3,4-oxadiazol-2-yl)benzamides against drug-resistant Gram-positive bacteria” (RSC Med Chem, 2020).
Values after ≈ are worked out from the molar mass of the structure shown. Active and inactive are the calls of the source. The rule behind the calls is not given here.

Key:
Staphylococcus aureus [1] = test: Bacteriostatic activity against methicillin-resistant Staphylococcus aureus ATCC 33592 assessed as reduction in bacterial growth incubated for 18 hrs by CLSI method; type: functional
Staphylococcus aureus [2] = test: Antibacterial activity against methicillin-sensitive Staphylococcus aureus NRS 107 assessed as inhibition of visible bacterial growth incubated for 18 to 20 hrs by CLSI method; type: functional; conditions: time 18-20 hrs
In short: (§1)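 CLSI broth microdilution. Strains grown aerobically overnight on tryptic soy agar at 37 °C, adjusted to 0.5 McFarland and diluted in cation-adjusted Mueller–Hinton broth to about 5×10^5 CFU/mL. Compounds and control drugs serially diluted across the plate. Incubated aerobically at 37 °C for 18-20 h. MIC is the lowest concentration with no visible growth.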

Staphylococcus aureus [3] = test: Antibacterial activity against methicillin-resistant Staphylococcus aureus NRS383 assessed as inhibition of visible bacterial growth incubated for 18 to 20 hrs by CLSI method; type: functional; conditions: time 18-20 hrs; in short: as §1
Escherichia coli = test: Antibacterial activity against Escherichia coli ATCC 25404 assessed as inhibition of visible bacterial growth at 16 ug/ml incubated for 18 to 20 hrs by CLSI method; type: functional, organism-based; conditions: B ATCC 25404, dose 16.0 µg/ml, time 18-20 hrs; in short: as §1
Staphylococcus aureus [4] = test: Antibacterial activity against vancomycin-resistant Staphylococcus aureus 12 assessed as inhibition of visible bacterial growth incubated for 18 to 20 hrs by CLSI method; type: functional; conditions: time 18-20 hrs; in short: as §1
Staphylococcus aureus [5] = test: Antibacterial activity against methicillin-resistant Staphylococcus aureus ATCC 33592 assessed as inhibition of visible bacterial growth incubated for 18 to 20 hrs by CLSI method; type: functional; conditions: time 18-20 hrs; in short: as §1
Streptococcus pneumoniae [6] = test: Antibacterial activity against cephalosporin-resistant Streptococcus pneumoniae ATCC 51916 assessed as inhibition of visible bacterial growth incubated for 18 to 20 hrs by CLSI method; type: functional; conditions: time 18-20 hrs; in short: as §1
Staphylococcus aureus [7] = test: Antibacterial activity against methicillin-resistant Staphylococcus aureus NRS484 assessed as inhibition of visible bacterial growth incubated for 18 to 20 hrs by CLSI method; type: functional; conditions: time 18-20 hrs; in short: as §1
Staphylococcus aureus [8] = test: Antibacterial activity against methicillin-resistant Staphylococcus aureus NRS386 assessed as inhibition of visible bacterial growth incubated for 18 to 20 hrs by CLSI method; type: functional; conditions: time 18-20 hrs; in short: as §1
[9] = Hemolytic activity in human RBC at 128 ug/ml incubated for 60 mins relative to control; type: ADME, cell-based, Erythrocyte; conditions: red blood cells (erythrocytes), dose 128 µg/ml, read-out: Activity
In short: (§2)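 Single-donor human erythrocytes as a 5% v/v suspension in PBS. Compounds serially diluted in PBS, in triplicate, and incubated with RBCs at 37 °C for 60 min. PBS served as the negative control and Triton-X as the positive control. Samples spun at 4,000 rpm for 5 min and supernatant absorbance read at 540 nm. Percent hemolysis = 100×(sample−negative)/(positive−negative).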

[10] = Hemolytic activity in human RBC at 64 ug/ml incubated for 60 mins relative to control; type: ADME, cell-based, Erythrocyte; conditions: red blood cells (erythrocytes), at 64 µg/mL, read-out: Activity; in short: as §2
[11] = Hemolytic activity in human RBC at 32 ug/ml incubated for 60 mins relative to control; type: ADME, cell-based, Erythrocyte; conditions: red blood cells (erythrocytes), at 32 µg/mL, read-out: Activity; in short: as §2
Staphylococcus aureus [12] = test: Antibacterial activity against methicillin-resistant Staphylococcus aureus USA400 infected in mouse J774 cells assessed as log reduction in intracellular growth at 16 ug/ml incubated for 18 to 22 hrs; type: functional; conditions: dose 16 µg/ml; time 18-22 hrs
In short: (§3)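 J774 murine macrophages grown in DMEM with 10% FBS at 37 °C, 5% CO2. Cells infected with MRSA USA400 at MOI about 10:1 for 1 h, then washed with gentamicin to remove extracellular bacteria. Agents added at 8 or 16 μg/mL in triplicate, with DMSO vehicle control, for 24 h. Cells lysed with 0.1% Triton-X, lysates plated on tryptic soy agar, and CFU counted after 18-22 h at 37 °C. Analysed by two-way ANOVA with Dunnett's test.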

Staphylococcus aureus [13] = test: Synergistic antibacterial activity against methicillin-resistant Staphylococcus aureus ATCC 33592 assessed as fractional inhibitory concentration index in presence of linezolid by checkerboard assay; type: functional
Staphylococcus aureus [14] = test: Antibacterial activity against methicillin-sensitive Staphylococcus aureus ATCC 6538 assessed as inhibition of visible bacterial growth incubated for 18 to 20 hrs by CLSI method; type: functional; conditions: time 18-20 hrs; in short: as §1
Streptococcus pneumoniae [15] = test: Antibacterial activity against […] Streptococcus pneumoniae ATCC 700677 assessed as inhibition of visible bacterial growth incubated for 18 to 20 hrs by CLSI method; type: functional; conditions: time 18-20 hrs; in short: as §1
Staphylococcus aureus [16] = test: Antibacterial activity against Staphylococcus aureus ATCC 25923 assessed as inhibition of visible bacterial growth incubated for 18 to 20 hrs by CLSI method; type: functional; conditions: time 18-20 hrs; in short: as §1
Staphylococcus aureus [17] = test: Synergistic antibacterial activity against methicillin-resistant Staphylococcus aureus ATCC 33592 assessed as fractional inhibitory concentration index in presence of methicillin by checkerboard assay; type: functional
Enterococcus faecalis [18] = test: Antibacterial activity against vancomycin- resistant Enterococcus faecalis ATCC 51299 assessed as inhibition of visible bacterial growth incubated for 18 to 20 hrs by CLSI method; type: functional; conditions: time 18-20 hrs; in short: as §1
Staphylococcus aureus [19] = test: Synergistic antibacterial activity against methicillin-resistant Staphylococcus aureus ATCC 33592 assessed as fractional inhibitory concentration index in presence of Vancomycin; type: functional
Staphylococcus aureus [20] = test: Antibacterial activity against vancomycin-resistant Staphylococcus aureus 10 assessed as inhibition of visible bacterial growth incubated for 18 to 20 hrs by CLSI method; type: functional; conditions: time 18-20 hrs; in short: as §1
Staphylococcus aureus [21] = test: Antibacterial activity against methicillin-resistant Staphylococcus aureus NRS 119 assessed as inhibition of visible bacterial growth incubated for 18 to 20 hrs by CLSI method; type: functional; conditions: time 18-20 hrs; in short: as §1
Staphylococcus aureus [22] = test: Antibacterial activity against methicillin-resistant Staphylococcus aureus USA400 infected in mouse J774 cells assessed as log reduction in intracellular growth at 8 ug/ml incubated for 18 to 22 hrs; type: functional; conditions: dose 8 µg/ml; time 18-22 hrs; in short: as §3
Listeria monocytogenes = test: Antibacterial activity against Listeria monocytogenes ATCC 19111 assessed as inhibition of visible bacterial growth incubated for 18 to 20 hrs by CLSI method; type: functional; conditions: time 18-20 hrs
In short: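 Broth microdilution per CLSI. Strains grown aerobically overnight on TSA at 37 °C, suspended to 0.5 McFarland, diluted in CAMHB to about 5×10^5 CFU/mL. Agents serially diluted across plate; aerobic incubation 37 °C for 18-20 h. MIC = lowest concentration completely preventing visible growth.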

Staphylococcus aureus [23] = test: Antibacterial activity against methicillin-resistant Staphylococcus aureus NRS483 assessed as inhibition of visible bacterial growth incubated for 18 to 20 hrs by CLSI method; type: functional; conditions: time 18-20 hrs; in short: as §1
Caco-2 = test: Cytotoxicity against human Caco2 cells assessed as reduction in cell viability at 128 ug/ml incubated for 2 hrs by MTS assay; type: cell-based; conditions: caco-2, 2 h, dose 128 µg/ml
Acinetobacter baumannii = test: Antibacterial activity against Acinetobacter baumannii ATCC 19606 RW4 assessed as inhibition of visible bacterial growth at 16 ug/ml incubated for 18 to 20 hrs by CLSI method; type: functional, organism-based; conditions: ATCC 19606 = CIP 70.34 = JCM 6841 RW4, dose 16.0 µg/ml, time 18-20 hrs; in short: as §1
Enterococcus faecalis [24] = test: Antibacterial activity against vancomycin- resistant Enterococcus faecalis ATCC 700221 assessed as inhibition of visible bacterial growth incubated for 18 to 20 hrs by CLSI method; type: functional; conditions: time 18-20 hrs; in short: as §1

O=C(Nc1nnc(-c2cccs2)o1)c1ccc(S(=O)(=O)C(F)(F)F)cc1
MBC (Staphylococcus aureus [1]): > 128 µg/mL
MIC (Staphylococcus aureus [2]): 4 µg/mL (≈ 9.92 µM)
MIC (Staphylococcus aureus [3]): 8 µg/mL (≈ 19.8 µM)
inhibition (Escherichia coli): inactive
MIC (Staphylococcus aureus [4]): 8 µg/mL (≈ 19.8 µM)
MIC (Staphylococcus aureus [5]): 0.5 µg/mL (≈ 1.24 µM)
MIC (Streptococcus pneumoniae [6]): 2 µg/mL (≈ 4.96 µM)
MIC (Staphylococcus aureus [7]): 4 µg/mL (≈ 9.92 µM)
MIC (Staphylococcus aureus [8]): 4 µg/mL (≈ 9.92 µM)
hemolysis at 1 h, 128 ug/ml [9]: 37%
hemolysis at 1 h, 64 ug/ml [10]: 35%
hemolysis at 1 h, 32 ug/ml [11]: 23%
Activity (Staphylococcus aureus [12]): 0.6 log10CFU/ml
fractional inhibitory concentration index (FICI) (Staphylococcus aureus [13]): 1.03
MIC (Staphylococcus aureus [14]): 8 µg/mL (≈ 19.8 µM)
MIC (Streptococcus pneumoniae [15]): 1 µg/mL (≈ 2.48 µM)
MIC (Staphylococcus aureus [16]): 0.5 µg/mL (≈ 1.24 µM)
fractional inhibitory concentration index (FICI) (Staphylococcus aureus [17]): 0.53
MIC (Enterococcus faecalis [18]): 4 µg/mL (≈ 9.92 µM)
fractional inhibitory concentration index (FICI) (Staphylococcus aureus [19]): 1.03
MIC (Staphylococcus aureus [20]): 4 µg/mL (≈ 9.92 µM)
MIC (Staphylococcus aureus [21]): 8 µg/mL (≈ 19.8 µM)
Activity (Staphylococcus aureus [22]): 0.5 log10CFU/ml
MIC (Listeria monocytogenes): 2 µg/mL (≈ 4.96 µM)
MIC (Staphylococcus aureus [23]): 4 µg/mL (≈ 9.92 µM)
Activity (Caco-2): Non-Toxic
inhibition (Acinetobacter baumannii): inactive
MIC (Enterococcus faecalis [24]): 4 µg/mL (≈ 9.92 µM)
